Reference: paper PMC8548355 (Medicinal Chemistry Research, 2021)
In brackets after ≈: the same amount, converted by molar mass.

How the values were obtained:
[1] = system: A. baumannii BAA 1605; test: MIC by broth microdilution against A. baumannii BAA 1605; assay type: cell-based; conditions: Acinetobacter baumannii, BAA1605, read-out: MIC against A. baumannii BAA 1605
[2] = system: K. pneumoniae BAA 1705; test: MIC by broth microdilution against K. pneumoniae BAA 1705; assay type: cell-based; conditions: Klebsiella pneumoniae, BAA1705, read-out: MIC against K. pneumoniae BAA 1705
[3] = system: Vero cells (ATCC CCL-81); test: Cell cytotoxicity assay; assay type: cell-based; conditions: CC50 Vero cells / MIC S. aureus ATCC 29213
[4] = system: E. coli ATCC 25922; test: MIC by broth microdilution against E. coli ATCC 25922; assay type: cell-based; conditions: Escherichia coli, ATCC25922, read-out: MIC against E. coli ATCC 25922
[5] = system: S. aureus ATCC 29213; test: MIC by broth microdilution against S. aureus ATCC 29213; assay type: cell-based, Staphylococcus aureus; conditions: Staphylococcus aureus, ATCC29213, read-out: MIC against S. aureus ATCC 29213, broth microdilution, 37 °C, 16–18 h
[6] = system: MRSA NRS 10129; test: MIC against clinical MRSA isolate NRS 10129; assay type: cell-based; conditions: Staphylococcus aureus, MRSA|NRS10129, read-out: MIC against MRSA NRS 10129
[7] = system: MRSA NRS 10194; test: MIC against clinical MRSA isolate NRS 10194; assay type: cell-based; conditions: Staphylococcus aureus, MRSA|NRS10194, read-out: MIC against MRSA NRS 10194
[8] = system: MRSA NRS 10119; test: MIC against clinical MRSA isolate NRS 10119; assay type: cell-based; conditions: Staphylococcus aureus, MRSA|NRS10119, read-out: MIC against MRSA NRS 10119
[9] = system: S. aureus ATCC 29213 pre-formed biofilm; test: Activity against pre-formed S. aureus biofilm; assay type: cell-based, Staphylococcus aureus; conditions: 10× MIC, 24 h treatment, S. aureus ATCC 29213, compared to comparators
Outline: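 Overnight culture in 1% TSB, shaken at 180 RPM at 37 °C, diluted 1:100 in fresh TSB. Biofilm grown statically for 48 h at 37 °C under an adhesive foil lid for low oxygen. Planktonic cells removed with three PBS (pH 7.4) rinses. Refilled with TSB containing test compound, 24 h at 37 °C. Washed, heat-fixed at 60 °C for 1 h, stained with 0.06% crystal violet for 10 min, eluted with 30% acetic acid, absorbance read at 600 nm.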

[10] = system: MRSA NRS 10186; test: MIC against clinical MRSA isolate NRS 10186; assay type: cell-based; conditions: Staphylococcus aureus, MRSA|NRS10186, read-out: MIC against MRSA NRS 10186
[11] = system: MRSA NRS 10191; test: MIC against clinical MRSA isolate NRS 10191; assay type: cell-based; conditions: Staphylococcus aureus, MRSA|NRS10191, read-out: MIC against MRSA NRS 10191
[12] = system: MRSA NRS 10198; test: MIC against clinical MRSA isolate NRS 10198; assay type: cell-based; conditions: Staphylococcus aureus, MRSA|NRS10198, read-out: MIC against MRSA NRS 10198
[13] = system: VRSA VRS 12; test: MIC against clinical VRSA isolate VRS 12; assay type: cell-based; conditions: Staphylococcus aureus, read-out: MIC against VRSA VRS 12
[14] = system: MRSA NRS 10193; test: MIC against clinical MRSA isolate NRS 10193; assay type: cell-based; conditions: Staphylococcus aureus, MRSA|NRS10193, read-out: MIC against MRSA NRS 10193
[15] = system: clinical MDR S. aureus isolates (MRSA and VRSA); test: MIC against clinical MDR S. aureus isolates, whole panel; assay type: cell-based, Staphylococcus aureus; conditions: nine MRSA and three VRSA strains
[16] = system: MRSA NRS 10192; test: MIC against clinical MRSA isolate NRS 10192; assay type: cell-based; conditions: Staphylococcus aureus, MRSA|NRS10192, read-out: MIC against MRSA NRS 10192
[17] = system: VRSA VRS 4; test: MIC against clinical VRSA isolate VRS 4; assay type: cell-based; conditions: Staphylococcus aureus, read-out: MIC against VRSA VRS 4
[18] = system: MRSA NRS 10100; test: MIC against clinical MRSA isolate NRS 10100; assay type: cell-based; conditions: Staphylococcus aureus, MRSA|NRS10100, read-out: MIC against MRSA NRS 10100
[19] = system: S. aureus ATCC 29213; test: Time–kill kinetics; assay type: cell-based, Staphylococcus aureus; conditions: 24 h; for cfu reduction in time–kill kinetics: 10× MIC
Outline: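 Bacteria diluted to ~10^6 cfu/mL and exposed to test compound at 1× and 10× MIC, with controls, at 37 °C for 24 h. Samples taken at 1, 6 and 24 h, serially diluted ten-fold in PBS, and spread on MHA. Plates incubated at 37 °C for 24 h and colonies counted. Surviving cfu/mL plotted against time with and without compound.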

[20] = system: VRSA VRS 1; test: MIC against clinical VRSA isolate VRS 1; assay type: cell-based; conditions: Staphylococcus aureus, read-out: MIC against VRSA VRS 1
[21] = system: S. aureus ATCC 29213; test: Drug interaction of 22 with FDA-approved drugs, checkerboard method; assay type: cell-based, Staphylococcus aureus; conditions: for MIC: Staphylococcus aureus, ATCC29213, 24 h, read-out: MIC (drug alone); for MIC of drug in the presence of “22” “B”: S. aureus ATCC 29213, checkerboard, in combination with 22; for Inference (drug interaction): combination of 22 with the drug, S. aureus ATCC 29213
[22] = system: S. aureus; conditions: similar activity to 20–23; cited from earlier work

SMILES	MIC [1] [µg/mL]	MIC [2] [µg/mL]	Selectivity index with respect to S. aureus ATCC 29213 (SI) [3]	MIC [4] [µg/mL]	MIC [5] [µg/mL]	MIC [6] [µg/mL]	MIC [7] [µg/mL]	MIC [8] [µg/mL]	MIC [10] [µg/mL]	MIC [11] [µg/mL]	MIC [12] [µg/mL]	MIC [13] [µg/mL]	MIC [14] [µg/mL]	MIC [16] [µg/mL]	MIC [17] [µg/mL]	MIC [18] [µg/mL]	MIC [20] [µg/mL]	MIC [21] [µg/mL]	further results
O=C(Nc1ccc(Br)c(C(F)(F)F)c1)c1ccccc1O [Compound 21, N-(4ʹ-bromo-3ʹ-(trifluoromethyl)phenyl)-2-hydroxybenzamide]	> 64	> 64	<10	> 64	0.5 (≈ 1.39 µM)	–	–	–	–	–	–	–	–	–	–	–	–	–	–
O=C(Nc1ccc(Br)c(C(F)(F)F)c1)c1cc(Cl)ccc1O [Compound 22, 5-Chloro-N-(4ʹ-bromo-3ʹ-(trifluoromethyl)phenyl)-2-hydroxybenzamide]	> 64	> 64	–	> 64	0.25 (≈ 0.634 µM)	0.0625 (≈ 0.158 µM)	0.0625 (≈ 0.158 µM)	0.0312 (≈ 0.0791 µM)	0.0625 (≈ 0.158 µM)	0.0625 (≈ 0.158 µM)	0.0625 (≈ 0.158 µM)	0.0625 (≈ 0.158 µM)	0.0625 (≈ 0.158 µM)	0.0312 (≈ 0.0791 µM)	0.0625 (≈ 0.158 µM)	0.0625 (≈ 0.158 µM)	0.0312 (≈ 0.0791 µM)	0.5	Reduction in pre-formed biofilm [9]: more significant reduction (P < 0.0005); MIC against MRSA and VRSA isolates (range over the panel) [15]: 0.031 to 0.062 µg/mL; Type of killing in time–kill kinetics (in words) ([19]; 1× and 10× MIC): concentration-dependent bactericidal activity; cfu reduction in time–kill kinetics [19]: ~ 8 log10 cfu/mL
O=C(Nc1cccc(C(F)(F)F)c1)c1cc(Cl)ccc1O [Compound 23, 5-Chloro-N-(3ʹ-(trifluoromethyl)phenyl)-2-hydroxybenzamide]	> 64	> 64	<10	> 64	0.5 (≈ 1.58 µM)	–	–	–	–	–	–	–	–	–	–	–	–	–	–
O=C(Nc1ccc(Br)cc1)c1cc(Cl)ccc1O [Compound 25, 5-Chloro-N-(4ʹ-bromophenyl)-2-hydroxybenzamide]	> 64	> 64	–	> 64	0.5 (≈ 1.53 µM)	0.5 (≈ 1.53 µM)	0.5 (≈ 1.53 µM)	0.25 (≈ 0.766 µM)	0.5 (≈ 1.53 µM)	0.5 (≈ 1.53 µM)	0.5 (≈ 1.53 µM)	0.5 (≈ 1.53 µM)	0.5 (≈ 1.53 µM)	0.5 (≈ 1.53 µM)	0.5 (≈ 1.53 µM)	0.5 (≈ 1.53 µM)	0.5 (≈ 1.53 µM)	–	MIC against MRSA and VRSA isolates (range over the panel) [15]: 0.25 to 0.5 µg/mL
O=C(Nc1cc(C(F)(F)F)cc(C(F)(F)F)c1)c1cc(Cl)ccc1O [IMD0354, N-[3,5-Bis(trifluoromethyl)phenyl]-5-chloro-2-hydroxybenzamide]	–	–	–	–	–	–	–	–	–	–	–	–	–	–	–	–	–	–	MIC (reported) [22]: 0.25 µg/mL (≈ 0.652 µM)
C[C@H]1COc2c(N3CCN(C)CC3)c(F)cc3c(=O)c(C(=O)O)cn1c23 [Levofloxacin, reference compound]	8 (≈ 22.1 µM)	64 (≈ 177 µM)	>400	0.0156 (≈ 0.0432 µM)	0.25 (≈ 0.692 µM)	0.25 (≈ 0.692 µM)	0.125 (≈ 0.346 µM)	16 (≈ 44.3 µM)	8 (≈ 22.1 µM)	16 (≈ 44.3 µM)	32 (≈ 88.6 µM)	32 (≈ 88.6 µM)	32 (≈ 88.6 µM)	8 (≈ 22.1 µM)	> 64	0.25 (≈ 0.692 µM)	64 (≈ 177 µM)	0.25	MIC of drug in the presence of “22” “B” [21]: 0.25 µg/mL; Inference (drug interaction) [21]: No interaction
CN[C@H](CC(C)C)C(=O)N[C@H]1C(=O)N[C@@H](CC(N)=O)C(=O)N[C@H]2C(=O)N[C@H]3C(=O)N[C@H](C(=O)N[C@H](C(=O)O)c4cc(O)cc(O)c4-c4cc3ccc4O)[C@H](O)c3ccc(c(Cl)c3)Oc3cc2cc(c3O[C@@H]2O[C@H](CO)[C@@H](O)[C@H](O)[C@H]2O[C@H]2C[C@](C)(N)[C@H](O)[C@H](C)O2)Oc2ccc(cc2Cl)[C@H]1O [Vancomycin, reference compound]	–	–	–	–	–	1 (≈ 0.69 µM)	1 (≈ 0.69 µM)	2 (≈ 1.38 µM)	1 (≈ 0.69 µM)	2 (≈ 1.38 µM)	2 (≈ 1.38 µM)	> 64	2 (≈ 1.38 µM)	2 (≈ 1.38 µM)	> 64	2 (≈ 1.38 µM)	> 64	1	cfu reduction in time–kill kinetics [19]: ~ 9 log10 cfu/mL; MIC of drug in the presence of “22” “B” [21]: 0.5 µg/mL; Inference (drug interaction) [21]: No interaction
